Source: ChEMBL document CHEMBL1138411, “Design, synthesis, and biological evaluation of 1,3-dioxoisoindoline-5-carboxamide derivatives as T-type calcium channel blockers” (Bioorg Med Chem Lett, 2007)

Tests used:
[1] = target: Voltage-dependent T-type calcium channel subunit alpha-1G (Homo sapiens, UniProt O43497); assay: Inhibition of T-type calcium channel Cav3.1 expressed in HEK293 cells co-expressing alpha1G subunit and Kir2.1 potassium channel by patch-clamp assay; assay type: cell-based
Method in brief: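 Cells were HEK293 stably co-expressing Cav3.1 (α1G) and Kir2.1. Single-cell patch-clamp recording measured % inhibition of Ca2+ current at set compound concentrations, giving IC50 values. This was a secondary screen of compounds selected from a primary FDSS6000 fluorescence high-throughput assay.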

[2] = Inhibition of N-type calcium channel activity; set-up: species or system Homo sapiens
[3] = Cytotoxicity against HEK293 cells by MTT assay; assay type: cell-based; details: human
Method in brief: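 MTT viability read-out. Negative control was 0.1% DMSO and positive control was H2O2.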

Homo sapiens = organism: Homo sapiens; assay: Selectivity index, ratio of IC50 for N-type calcium channel to IC50 for T-type calcium channel Cav3.1

Voltage-dependent T-type calcium channel subunit alpha-1G, sequence (O43497 whole entry): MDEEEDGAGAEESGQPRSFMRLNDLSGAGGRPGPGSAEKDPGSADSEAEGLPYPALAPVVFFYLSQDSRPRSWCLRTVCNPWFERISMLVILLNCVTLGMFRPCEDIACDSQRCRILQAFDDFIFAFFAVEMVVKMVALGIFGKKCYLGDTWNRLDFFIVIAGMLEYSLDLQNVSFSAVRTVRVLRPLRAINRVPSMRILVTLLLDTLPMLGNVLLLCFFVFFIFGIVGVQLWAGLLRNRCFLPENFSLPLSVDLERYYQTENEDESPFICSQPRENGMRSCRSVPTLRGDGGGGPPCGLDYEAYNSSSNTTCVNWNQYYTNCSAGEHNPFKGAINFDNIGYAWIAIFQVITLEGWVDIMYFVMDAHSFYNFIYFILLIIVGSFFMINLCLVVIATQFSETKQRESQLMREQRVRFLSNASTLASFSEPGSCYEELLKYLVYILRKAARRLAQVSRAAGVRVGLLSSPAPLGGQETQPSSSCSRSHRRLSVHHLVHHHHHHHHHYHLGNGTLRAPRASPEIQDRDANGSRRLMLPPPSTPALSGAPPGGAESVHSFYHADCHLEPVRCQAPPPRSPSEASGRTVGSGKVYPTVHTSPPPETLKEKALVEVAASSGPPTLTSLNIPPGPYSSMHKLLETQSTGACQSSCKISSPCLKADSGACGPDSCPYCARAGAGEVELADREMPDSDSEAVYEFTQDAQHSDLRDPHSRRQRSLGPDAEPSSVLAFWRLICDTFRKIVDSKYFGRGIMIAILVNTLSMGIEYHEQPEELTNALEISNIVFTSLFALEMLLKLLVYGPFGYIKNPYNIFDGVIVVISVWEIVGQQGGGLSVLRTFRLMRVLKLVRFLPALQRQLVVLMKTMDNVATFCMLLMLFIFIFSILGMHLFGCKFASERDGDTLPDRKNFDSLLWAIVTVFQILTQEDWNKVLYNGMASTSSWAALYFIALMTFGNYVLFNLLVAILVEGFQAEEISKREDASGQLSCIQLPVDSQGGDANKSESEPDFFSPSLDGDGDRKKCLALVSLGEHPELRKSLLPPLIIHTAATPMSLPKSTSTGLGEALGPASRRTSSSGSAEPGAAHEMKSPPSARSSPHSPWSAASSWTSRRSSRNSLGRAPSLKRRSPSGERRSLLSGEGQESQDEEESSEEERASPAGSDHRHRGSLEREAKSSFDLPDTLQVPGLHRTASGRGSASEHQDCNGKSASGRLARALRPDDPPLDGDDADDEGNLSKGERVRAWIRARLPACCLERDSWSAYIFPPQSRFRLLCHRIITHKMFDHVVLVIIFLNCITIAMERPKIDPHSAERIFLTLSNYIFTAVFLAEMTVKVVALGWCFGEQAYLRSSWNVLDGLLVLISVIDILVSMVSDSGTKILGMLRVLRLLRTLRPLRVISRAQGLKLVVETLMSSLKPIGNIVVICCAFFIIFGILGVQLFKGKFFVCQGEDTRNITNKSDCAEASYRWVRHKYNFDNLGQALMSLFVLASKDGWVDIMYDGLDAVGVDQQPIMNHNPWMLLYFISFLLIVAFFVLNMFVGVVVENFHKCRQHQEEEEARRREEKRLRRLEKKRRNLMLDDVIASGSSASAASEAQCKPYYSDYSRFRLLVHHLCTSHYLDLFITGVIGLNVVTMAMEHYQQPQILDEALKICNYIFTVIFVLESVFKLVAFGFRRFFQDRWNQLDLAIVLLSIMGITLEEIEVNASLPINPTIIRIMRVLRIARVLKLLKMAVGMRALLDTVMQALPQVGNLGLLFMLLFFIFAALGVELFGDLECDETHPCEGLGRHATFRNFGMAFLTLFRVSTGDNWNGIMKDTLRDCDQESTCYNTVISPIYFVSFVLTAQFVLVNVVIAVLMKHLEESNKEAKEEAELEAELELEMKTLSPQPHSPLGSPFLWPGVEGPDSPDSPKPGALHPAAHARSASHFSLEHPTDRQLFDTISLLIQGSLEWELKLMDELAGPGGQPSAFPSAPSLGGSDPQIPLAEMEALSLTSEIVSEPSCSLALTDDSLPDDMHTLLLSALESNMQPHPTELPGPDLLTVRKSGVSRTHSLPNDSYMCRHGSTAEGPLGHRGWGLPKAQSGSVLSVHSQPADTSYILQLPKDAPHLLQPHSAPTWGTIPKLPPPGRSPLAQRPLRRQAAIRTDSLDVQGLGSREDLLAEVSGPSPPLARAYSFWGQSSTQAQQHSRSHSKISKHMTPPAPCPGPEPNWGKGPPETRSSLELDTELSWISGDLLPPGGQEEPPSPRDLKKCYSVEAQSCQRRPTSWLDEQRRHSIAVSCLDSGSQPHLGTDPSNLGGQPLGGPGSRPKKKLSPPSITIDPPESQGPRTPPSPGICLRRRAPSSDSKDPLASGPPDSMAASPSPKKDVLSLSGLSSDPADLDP

| Compound | IC50 [1] [µM] | further results |
| --- | --- | --- |
| O=C(NCCN1CCCCC1)c1ccc2c(c1)C(=O)N(Cc1ccccc1)C2=O | 22.8 | – |
| O=C(NCCN1CCCCC1)c1ccc2c(c1)C(=O)N(Cc1ccc(F)cc1)C2=O | 8.88 | – |
| Cc1ccc(CN2C(=O)c3ccc(C(=O)NCCCN4CCCCC4C)cc3C2=O)cc1 (stereo unspecified) | 3.53 | – |
| O=C(NCCN1CCCCC1)c1ccc2c(c1)C(=O)N(Cc1ccccc1Cl)C2=O | 5.82 | – |
| Cc1ccc(CN2C(=O)c3ccc(C(=O)NCCN4CCCCC4)cc3C2=O)cc1 | 5.82 | – |
| CC1CCCCN1CCCNC(=O)c1ccc2c(c1)C(=O)N(Cc1ccc(Cl)cc1)C2=O (stereo unspecified) | – | IC50 [2]: 54.7 µM; CC50 [3]: > 100 µM; Ratio IC50 (Homo sapiens): 59 |
| COc1ccc(CN2C(=O)c3ccc(C(=O)NCCN4CCCCC4)cc3C2=O)cc1 | 5.25 | – |
| COc1cccc(CN2C(=O)c3ccc(C(=O)NCCN4CCCCC4)cc3C2=O)c1 | 14.1 | – |
| O=C(NCCN1CCCCC1)c1ccc2c(c1)C(=O)N(Cc1ccccc1F)C2=O | 14.9 | – |
| O=C(NCCN1CCCCC1)c1ccc2c(c1)C(=O)N(Cc1ccc(Cl)cc1)C2=O | – | IC50 [2]: 33.4 µM; CC50 [3]: > 100 µM; Ratio IC50 (Homo sapiens): 35 |
| O=C(NCCN1CCCCC1)c1ccc2c(c1)C(=O)N(Cc1cccc(Cl)c1)C2=O | 4.09 | – |
| O=C(NCCCN1CCCC1)c1ccc2c(c1)C(=O)N(Cc1ccc(Cl)cc1)C2=O | 1.62 | – |
